Converted amounts (≈) assume the structure as drawn.
System: Plasmodium falciparum
Assay: Minimum inhibitory concentration against schizont maturation of Plasmodium falciparum NF54 ring stage after 40 h
Assay type: functional
Method in brief: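 P. falciparum NF-54 culture kept in RPMI-1640 with 25 mM HEPES, 1% D-glucose, 0.23% sodium bicarbonate, 10% heat-inactivated human serum. Sorbitol-synchronized rings (~1% parasitaemia, 3% hematocrit). Compounds at 0.25–50 µg/mL in duplicate wells, 37 °C, candle jar, 36–40 h. Giemsa smears scored microscopically; MIC is the lowest concentration blocking full maturation to schizonts. Pyrimethamine served as reference.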

**Q.** `COc1cc(OC)c(-c2cc(-c3ccncc3)nc(N3CCOCC3)n2)cc1OC` was tested. Which MIC did it give?
**A.** Its MIC is 0.5 mg/L (≈ 1.22 µM).

**Q.** `COc1cc(-c2cc(-c3ccncc3)nc(N3CCOCC3)n2)cc(OC)c1OC` was tested. Which MIC did it give?
**A.** Its MIC is 10 mg/L (≈ 24.5 µM).

**Q.** Which MIC does the source give for `CSc1ccc(-c2cc(-c3ccncc3)nc(N3CCOCC3)n2)cc1` here?
**A.** The MIC was 10 mg/L (≈ 27.4 µM).

**Q.** With `COc1ccc(-c2cc(-c3ccncc3)nc(N3CCOCC3)n2)cc1` as the compound, how does the MIC read?
**A.** Its MIC is 2 mg/L (≈ 5.74 µM).

**Q.** Which MIC does the source give for `Cc1ccc(-c2cc(-c3ccncc3)nc(N3CCOCC3)n2)cc1C` here?
**A.** Its MIC is 1 mg/L (≈ 2.89 µM).

**Q.** Which MIC does the source give for `c1csc(-c2cc(-c3ccncc3)nc(N3CCOCC3)n2)c1` here?
**A.** The MIC was 1 mg/L (≈ 3.08 µM).

**Q.** Which MIC does the source give for `O=[N+]([O-])c1cccc(-c2cc(-c3ccncc3)nc(N3CCOCC3)n2)c1` here?
**A.** The MIC was 1 mg/L (≈ 2.75 µM).

**Q.** For `Cc1ccc(-c2cc(-c3ccncc3)nc(N3CCOCC3)n2)cc1`, which MIC is on record?
**A.** Its MIC is 10 mg/L (≈ 30.1 µM).

**Q.** For `CCc1nc(N)nc(N)c1-c1ccc(Cl)cc1` [PYRIMETHAMINE], which MIC is on record?
**A.** The MIC was 10 mg/L (≈ 40.2 µM).

**Q.** Which MIC does the source give for `COc1cccc(-c2cc(-c3ccncc3)nc(N3CCOCC3)n2)c1` here?
**A.** Its MIC is 2 mg/L (≈ 5.74 µM).

**Q.** With `COc1ccc(OC)c(-c2cc(-c3ccncc3)nc(N3CCOCC3)n2)c1` as the compound, how does the MIC read?
**A.** Its MIC is 1 mg/L (≈ 2.64 µM).

**Q.** Which MIC does the source give for `COc1cccc(-c2cc(-c3ccncc3)nc(N3CCOCC3)n2)c1OC` here?
**A.** Its MIC is 1 mg/L (≈ 2.64 µM).

**Q.** How did the MIC turn out when `COc1ccc(-c2cc(-c3ccncc3)nc(N3CCOCC3)n2)c2ccccc12` was run?
**A.** The MIC was 1 mg/L (≈ 2.51 µM).

**Q.** `c1ccc(-c2cc(-c3ccncc3)nc(N3CCOCC3)n2)cc1` was tested. Which MIC did it give?
**A.** Its MIC is 2 mg/L (≈ 6.28 µM).

**Q.** Which MIC does the source give for `Clc1ccc(-c2cc(-c3ccncc3)nc(N3CCOCC3)n2)cc1` here?
**A.** The MIC was 10 mg/L (≈ 28.3 µM).

**Q.** For `COc1cc(OC)cc(-c2cc(-c3ccncc3)nc(N3CCOCC3)n2)c1`, which MIC is on record?
**A.** The MIC was 2 mg/L (≈ 5.28 µM).
